Data as given in ChEMBL document CHEMBL1128488, “4-Diazinyl- and 4-pyridinylimidazoles: potent angiotensin II antagonists. A study of their activity and computational characterization” (J Med Chem, 1995).

How the values were obtained:
Rattus norvegicus [1] = experiment: In vivo concentration inhibiting angiotensin II (A II) induced pressor response in conscious normotensive rats 30 mins after oral administration of 2 uM/kg.; format: functional
How it was run: (§1)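 Male Sprague-Dawley rats (280–340 g), premedicated ip with fentanyl/fluanisone and anesthetized with pentobarbital iv during preparation, then tested conscious. Vehicle or compound given orally by stomach tube at 2 μmol kg−1. A II bolus injections every 15 min for the first hour, then every 30 min, over 4 h.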

[2] = target: T1, Angiotensin II receptor (AT-1) type-1 (Rattus norvegicus, UniProt P29089+P25095); experiment: Inhibition of [3H]angiotensin II binding to rat adrenal cortex membrane containing angiotensin II receptor, type 1; format: tissue-based
T1 sequence (P29089 whole entry): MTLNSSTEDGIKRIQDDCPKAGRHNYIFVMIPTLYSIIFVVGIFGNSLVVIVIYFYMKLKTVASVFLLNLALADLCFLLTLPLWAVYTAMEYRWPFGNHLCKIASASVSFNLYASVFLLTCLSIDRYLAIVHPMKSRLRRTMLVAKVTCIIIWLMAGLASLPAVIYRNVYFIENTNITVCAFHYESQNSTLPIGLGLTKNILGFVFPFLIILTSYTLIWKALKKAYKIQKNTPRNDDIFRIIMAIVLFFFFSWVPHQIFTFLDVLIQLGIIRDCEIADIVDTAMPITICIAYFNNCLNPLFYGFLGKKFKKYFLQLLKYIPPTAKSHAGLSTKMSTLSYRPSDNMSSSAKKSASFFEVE
T1 sequence (P25095 whole entry): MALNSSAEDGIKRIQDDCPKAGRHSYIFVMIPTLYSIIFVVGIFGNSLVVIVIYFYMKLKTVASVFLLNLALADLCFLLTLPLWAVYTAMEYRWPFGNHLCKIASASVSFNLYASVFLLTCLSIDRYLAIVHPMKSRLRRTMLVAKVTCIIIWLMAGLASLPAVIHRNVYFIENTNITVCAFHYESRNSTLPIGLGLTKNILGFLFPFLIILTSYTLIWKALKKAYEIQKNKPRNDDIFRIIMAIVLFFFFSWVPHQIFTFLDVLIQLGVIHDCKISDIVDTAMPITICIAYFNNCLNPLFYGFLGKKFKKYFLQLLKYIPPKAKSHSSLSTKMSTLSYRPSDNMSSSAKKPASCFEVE

Rattus norvegicus [3] = experiment: In vivo concentration inhibiting angiotensin II (A II) induced pressor response in conscious normotensive rats 15 mins after oral administration of 2 uM/kg.; format: functional; how it was run: as §1

Row | Compound | Inhibition (Rattus norvegicus [1]) [%] | Ki [2] [µM] | Inhibition (Rattus norvegicus [3]) [%]
1 | CCCCc1nc(-c2ccc(C)n[n+]2[O-])cn1Cc1ccc(-c2ccccc2-c2nn[nH]n2)cc1 | -35 | 0.044 | 
2 | CCCCc1nc(-c2cc(C(=O)OC)c[n+]([O-])c2)cn1Cc1ccc(-c2ccccc2-c2nn[nH]n2)cc1 |  | 0.041 | 
3 | CCCCc1nc(-c2cnc[n+]([O-])c2)cn1Cc1ccc(-c2ccccc2-c2nn[nH]n2)cc1 |  | 0.025 | 
4 | CCCCc1nc(-c2ccc(C(=O)OC)c[n+]2[O-])cn1Cc1ccc(-c2ccccc2-c2nn[nH]n2)cc1 |  | 0.027 | 
5 | CCCCc1nc(-c2nc(C)ccc2OC)cn1Cc1ccc(-c2ccccc2-c2nn[nH]n2)cc1 |  | 0.25 | 
6 | CCCCc1nc(-c2cc(C(=O)OC)cc(C)[n+]2[O-])cn1Cc1ccc(-c2ccccc2-c2nn[nH]n2)cc1 |  | 0.18 | 
7 | CCCCc1nc(-c2cncc[n+]2[O-])cn1Cc1ccc(-c2ccccc2-c2nn[nH]n2)cc1 |  | 0.243 | 
8 | CCCCc1nc(-c2ncccn2)cn1Cc1ccc(-c2ccccc2-c2nn[nH]n2)cc1 |  | 0.059 | 
9 | CCCCc1nc(Cl)c(CO)n1Cc1ccc(-c2ccccc2-c2nnn[nH]2)cc1 [LOSARTAN] | -33 |  | 
10 | CCCCc1nc(-c2c(C(=O)OC)c(C)cc(C)[n+]2[O-])cn1Cc1ccc(-c2ccccc2-c2nn[nH]n2)cc1 | -29 | 0.0091 | 
11 | CCCCc1nc(-c2ncccc2OC)cn1Cc1ccc(-c2ccccc2-c2nn[nH]n2)cc1 |  | 0.29 | 
12 | CCCCc1nc(-c2cncnc2)cn1Cc1ccc(-c2ccccc2-c2nn[nH]n2)cc1 |  | 0.042 | 
13 | CCCCc1nc(-c2ccc(C(=O)OC)nn2)cn1Cc1ccc(-c2ccccc2-c2nn[nH]n2)cc1 | -9.3 | 0.0088 | 
14 | CCCCc1nc(-c2cnccc2C(=O)OC)cn1Cc1ccc(-c2ccccc2-c2nn[nH]n2)cc1 |  | 0.067 | 
15 | CCCCc1nc(-c2nc(C)ccc2C(=O)OC)cn1Cc1ccc(-c2ccccc2-c2nn[nH]n2)cc1 |  | 0.032 | 
16 | CCCCc1nc(-c2c(C(=O)OC)ccc(C)[n+]2[O-])cn1Cc1ccc(-c2ccccc2-c2nn[nH]n2)cc1 | -55 | 0.0045 | 
17 | CCCCc1nc(-c2nc(C)cc(C)c2C(=O)OC)cn1Cc1ccc(-c2ccccc2-c2nn[nH]n2)cc1 |  | 0.053 | 
18 | CCCCc1nc(-c2ccc(C)nn2)cn1Cc1ccc(-c2ccccc2-c2nn[nH]n2)cc1 |  | 0.012 | -30

Row | Compound | Inhibition (Rattus norvegicus [1]) [%] | Ki [2] [µM] | Inhibition (Rattus norvegicus [3]) [%]
19 | CCCCc1nc(-c2nc(C)cnc2C)cn1Cc1ccc(-c2ccccc2-c2nn[nH]n2)cc1 | -18 | 0.077 | 
20 | CCCCc1nc(-c2ccc(C(=O)OC)[n+]([O-])n2)cn1Cc1ccc(-c2ccccc2-c2nn[nH]n2)cc1 |  | 0.054 | 
21 | CCCCc1nc(-c2ccc(C)[n+]([O-])n2)cn1Cc1ccc(-c2ccccc2-c2nn[nH]n2)cc1 | -27 | 0.04 | 
22 | CCCCc1nc(-c2nccnc2C(=O)OC)cn1Cc1ccc(-c2ccccc2-c2nn[nH]n2)cc1 |  | 0.09 | 
23 | CCCCc1nc(-c2cccnc2C(=O)OC)cn1Cc1ccc(-c2ccccc2-c2nn[nH]n2)cc1 |  | 0.045 | 
24 | CCCCc1nc(-c2nc(C)c[n+]([O-])c2C)cn1Cc1ccc(-c2ccccc2-c2nn[nH]n2)cc1 | -21 | 0.0044 | 
25 | CCCCc1nc(-c2cnc(C(=O)OC)nc2C)cn1Cc1ccc(-c2ccccc2-c2nn[nH]n2)cc1 |  | 0.07 | 
26 | CCCCc1nc(-c2cncc(C(=O)OC)c2)cn1Cc1ccc(-c2ccccc2-c2nn[nH]n2)cc1 |  | 0.03 | 
27 | CCCCc1nc(-c2c(OC)ccc(C)[n+]2[O-])cn1Cc1ccc(-c2ccccc2-c2nn[nH]n2)cc1 | -22 | 0.038 | 
28 | CCCCc1nc(-c2ccc(C(=O)OC)cn2)cn1Cc1ccc(-c2ccccc2-c2nn[nH]n2)cc1 | -33 | 0.012 | 
29 | CCCCc1nc(-c2nccc[n+]2[O-])cn1Cc1ccc(-c2ccccc2-c2nn[nH]n2)cc1 |  | 0.061 | 
30 | CCCCc1nc(-c2cnccn2)cn1Cc1ccc(-c2ccccc2-c2nn[nH]n2)cc1 |  | 0.04 | 
31 | CCCCc1nc(-c2cccc(C(=O)OC)n2)cn1Cc1ccc(-c2ccccc2-c2nn[nH]n2)cc1 | -23 | 0.019 | 
32 | CCCCc1nc(-c2c(C(=O)OC)ccc[n+]2[O-])cn1Cc1ccc(-c2ccccc2-c2nn[nH]n2)cc1 |  | 0.029 | 
33 | CCCCc1nc(-c2ncccc2C(=O)OC)cn1Cc1ccc(-c2ccccc2-c2nn[nH]n2)cc1 |  | 0.04 | 
34 | CCCCc1nc(-c2cccc(OC)n2)cn1Cc1ccc(-c2ccccc2-c2nn[nH]n2)cc1 |  | 0.025 | -11
35 | CCCCc1nc(-c2c(C)ncc(C)[n+]2[O-])cn1Cc1ccc(-c2ccccc2-c2nn[nH]n2)cc1 | -44 | 0.0025 | 
